Source: ChEMBL document CHEMBL3244312, “Cannabinoids. 1. 1-Amino- and 1-mercapto-7,8,9,10-tetrahydro-6H-dibenzo [b,d]pyrans” (1977)
Active and inactive are the calls of the source. The calls are words filed in the database; no cut-off is given here.

Legend:
Rattus norvegicus [1] = experiment: CNS activity in po dosed rat assessed as protection against muricide; assay type: functional; settings: for minimal effective dose: Rattus norvegicus, po, read-out: MED
Procedure, shortened: (§1)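 Rats with innate mouse-killing behaviour, control kill time under 5 s; three rats per dose, oral dosing, vehicle controls at equal injection volume. Muricide scored 15–360 min post-dose (0 = 0–59 s, 1 = 60–120 s, 2 = >120 s). Scores converted to percent protection versus vehicle; Student's t test for significance.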

Mus musculus [2] = experiment: CNS activity in mouse assessed as alteration of exploratory behaviour at 20 mg/kg, po; assay type: functional, organism-based; parameters: dose 20 mg/kg
Procedure, shortened: (§2)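 Mice in groups of five, dosed orally, placed in doughnut-shaped activity cages (six infrared photocells) 90 min post-dose. Beam breaks counted cumulatively at 30, 60, 90 and 120 min in cage ([…]) plus 120-min total. Counts compared with vehicle-injected controls. Compounds dissolved in acetone.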

Rattus norvegicus [3] = experiment: CNS activity in septal-lesioned rat assessed as decrease in hyperreactivity behaviour at 10 mg/kg, po; assay type: functional, organism-based; parameters: dose 10 mg/kg
Procedure, shortened: (§3)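 Septal-lesioned rats rated hyperreactive at score ≥11 used as their own controls; oral dosing. Reactivity rated at 30, 60, 120, 240, 300 min post-dose. P value = postdrug rating sum / predrug sum per period. E value = mean of ten 30-min periods over 300 min, interpolated, / predrug sum. Student's t test, p<0.01.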

Rattus norvegicus [4] = experiment: CNS activity in rat assessed as protection against muricide at 10 mg/kg, po; assay type: functional, organism-based; parameters: dose 10 mg/kg; procedure, shortened: as §1
Mus musculus [5] = experiment: CNS activity in po dosed mouse assessed as alteration of exploratory behaviour; assay type: functional; settings: for minimal effective dose: Mus musculus, po, read-out: MED; procedure, shortened: as §2
Rattus norvegicus [6] = experiment: CNS activity in po dosed septal-lesioned rat assessed as decrease in hyperreactivity behaviour; assay type: functional; settings: for minimal effective dose: Rattus norvegicus, po, read-out: MED; procedure, shortened: as §3

| Compound | Activity (Mus musculus [2]) | Activity (Rattus norvegicus [3]) | Activity (Rattus norvegicus [4]) | minimal effective dose (Mus musculus [5]) | also measured |
| --- | --- | --- | --- | --- | --- |
| CCCCCCC(C)(C)c1cc(O)c2c(c1)OC(C)(C)C1=C2CC(C)CC1 (stereo in doubt; l-4c) |  |  |  |  | MED (Rattus norvegicus [1]): 1.25 mg/kg |
| CCCCCc1cc(NC(C)=O)c2c(c1)OC(C)(C)C1=C2CC(C)CC1 (racemic) | inactive | inactive | inactive |  |  |
| CCCCCCC(C)(C)c1cc(N)c2c(c1)OC(C)(C)C1=C2CC(C)CC1 (racemic) [listing 1 of 2 here] |  | inactive |  |  |  |
| CCCCCc1cc(S)c2c(c1)OC(C)(C)C1=C2CC(C)CC1 (racemic) | inactive | inactive | inactive |  |  |
| CCCCCCC(C)(C)c1cc(N)c2c(c1)OC(C)(C)C1=C2CC(C)CC1 (stereo in doubt; d-10c) [listing 1 of 2 here] |  | inactive | inactive |  |  |
| CCCCCC(C)C(C)c1cc(NC(C)=O)c2c(c1)OC(C)(C)C1=C2CC(C)CC1 (racemic) | inactive | inactive |  |  | minimal effective dose (Rattus norvegicus [1]): 10 mg/kg |
| CCCCCCC(C)(C)c1cc(N)c2c(c1)OC(C)(C)C1=C2CC(C)CC1 (stereo in doubt; d-10c) [listing 2 of 2 here] |  |  |  |  | MED (Mus musculus [5]): 10 mg/kg |
| CCCCCCC(C)(C)c1cc(O)c2c(c1)OC(C)(C)C1=C2CC(C)CC1 (racemic) |  |  |  | 0.62 mg/kg | minimal effective dose (Rattus norvegicus [6]): 1.25 mg/kg; MED (Rattus norvegicus [1]): 0.62 mg/kg |
| CCCCCC(C)C(C)c1cc(S)c2c(c1)OC(C)(C)C1=C2CC(C)CC1 (racemic) | inactive | inactive | inactive |  |  |
| CCCCCCC(C)(C)c1cc(NS(C)(=O)=O)c2c(c1)OC(C)(C)C1=C2CC(C)CC1 (racemic) |  | inactive | inactive | 20 mg/kg |  |
| CCCCCC(C)C(C)c1cc(NC)c2c(c1)OC(C)(C)C1=C2CC(C)CC1 (racemic) |  | inactive | inactive | 20 mg/kg |  |
| CCCCCC(C)C(C)c1cc2c(c(N(C)C)c1)C1=C(CCC(C)C1)C(C)(C)O2 (racemic) |  | inactive | inactive | 20 mg/kg |  |
| CCCCCc1cc(O)c2c(c1)OC(C)(C)C1=C2CC(C)CC1 (racemic) | inactive | inactive |  |  | minimal effective dose (Rattus norvegicus [1]): 10 mg/kg |
| CCCCCCC(C)(C)c1cc(O)c2c(c1)OC(C)(C)C1=C2CC(C)CC1 (stereo in doubt; d-4c) |  |  |  |  | MED (Mus musculus [5]): 0.31 mg/kg; MED (Rattus norvegicus [6]): 2.5 mg/kg; MED (Rattus norvegicus [1]): 5 mg/kg |
| CCCCCc1cc(N)c2c(c1)OC(C)(C)C1=C2CC(C)CC1 (racemic) | inactive | inactive | inactive |  |  |
| CCCCCC(C)C(C)c1cc(N)c2c(c1)OC(C)(C)C1=C2CC(C)CC1 (racemic) |  |  |  | 2.5 mg/kg | minimal effective dose (Rattus norvegicus [6]): 10 mg/kg; minimal effective dose (Rattus norvegicus [1]): 5 mg/kg |
| CCCCCCC(C)(C)c1cc(N)c2c(c1)OC(C)(C)C1=C2CC(C)CC1 (stereo in doubt; l-10c) [listing 1 of 2 here] |  | inactive |  |  |  |
| CCCCCc1cc2c(c(N(C)C)c1)C1=C(CCC(C)C1)C(C)(C)O2 (racemic) | inactive | inactive | inactive |  |  |
| CCCCCCC(C)(C)c1cc(N)c2c(c1)OC(C)(C)C1=C2CC(C)CC1 (racemic) [listing 2 of 2 here] |  |  |  | 5 mg/kg | minimal effective dose (Rattus norvegicus [1]): 10 mg/kg |
| CCCCCCC(C)(C)c1cc(N)c2c(c1)OC(C)(C)C1=C2CC(C)CC1 (stereo in doubt; l-10c) [listing 2 of 2 here] |  |  |  |  | MED (Mus musculus [5]): 5 mg/kg; MED (Rattus norvegicus [1]): 10 mg/kg |
| CCCCCC(C)C(C)c1cc(O)c2c(c1)OC(C)(C)C1=C2CC(C)CC1 (racemic) |  |  |  | 0.62 mg/kg | minimal effective dose (Rattus norvegicus [6]): 5 mg/kg; minimal effective dose (Rattus norvegicus [1]): 2.5 mg/kg |
